This is an account of results in ChEMBL document CHEMBL2346548, “Design, synthesis, and structure-activity relationship studies of tryptanthrins as antitubercular agents” (J Nat Prod, 2013).

Series [1] in a line: Half life in C57BL/6 mouse at 40 mg/kg, po formulated in 0.1% SLS. Further details: dose 40 mg/kg, route oral. As to conditions: in vivo. It counts as ADME, organism-based. A digest of the protocol: (§1)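 Female C57BL/6 mice, single 40 mg/kg oral gavage; three mice per time point; plasma at 30 min to 24 h, LC-MS; noncompartmental parameters reported as means.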
Series [2] is described as follows: AUC (0 to infinity) in C57BL/6 mouse at 40 mg/kg, po formulated in 0.1% SLS. On the set-up: time infinity, dose 40 mg/kg, route oral. It counts as ADME, organism-based. To be noted: plasma.
Series [3] in a line: Elimination half life in Sprague-Dawley rat at 5 mg/kg, iv. It counts as ADME, organism-based. Further details: dose 5 mg/kg, route intravenous. To be noted: in vivo, read-out: beta t1/2 (converted). Put shortly:
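Male Sprague-Dawley rats (n = 3), single 5 mg/kg iv dose as solution in PEG300/DMSO 50:50; plasma sampled 0.083–24 h, LC-MS bioanalysis; noncompartmental analysis, means.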

Series [4] is described as follows: Cmax in C57BL/6 mouse at 40 mg/kg, po formulated in 20% DMSODMSO, 20% PEG400, 60% (30% HP-beta-CD in water). On the set-up: dose 40 mg/kg, route oral. It counts as ADME, organism-based. As to conditions: in vivo. A digest of the protocol: as §1
The nature of series [5]: Cmax in C57BL/6 mouse at 40 mg/kg, po formulated in 0.1% SLS. The format is ADME, organism-based. On the set-up: dose 40 mg/kg, route oral. To be noted: in vivo. A digest of the protocol:
as §1

Series [6] has as its system Salmonella typhimurium. In words: Mutagenicity in Salmonella typhimurium TA98 assessed as mean revertant colonies at 0.25 to 240 ug/well in absence of rat liver S9 fraction. The format is toxicity, organism-based. To be noted: salmonella enterica subsp. enterica serovar typhimurium. Put shortly: (§2)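 MicroAmes: strains preincubated with or without Aroclor-induced rat liver S9, duplicate wells, six concentrations 0.25–250 μg equivalents/well; DMSO vehicle, 4-nitroquinoline-N-oxide (−S9) and 2-aminoanthracene (+S9) positive controls; revertant colonies counted; cytotoxicity noted as reduced revertants or background lawn; precipitation recorded.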

Series [7] is described as follows: Distribution coefficient, log D of the compound between n-octanol and PBS buffer at pH 7.4 incubated for 1 hr by shake flask method. It counts as physicochemical. Put shortly:
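Partition between n-octanol and PBS pH 7.4 after 1 h shaking at room temperature; phases analysed by HPLC with photodiode detection; logD = log10 of organic/aqueous amount.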

In series [8] the test system is Mycobacterium tuberculosis. In words: Antitubercular activity against Mycobacterium tuberculosis H37Rv incubated at 37 degC for 14 days in presence of 40% human serum by microplate alamar blue assay. As to conditions: 336 h. It counts as functional. A digest of the protocol: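 This is the MABA run in 7H9 broth containing 40% human serum. Compounds were 2-fold serially diluted, and wells were inoculated with H37Rv at 2 × 10⁵ CFU/mL. Incubation was at 37 °C for 14 days, then Alamar Blue was added. MIC was the lowest concentration preventing the blue-to-pink colour change.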
A general note: The colour change of resazurin is a common sign of viable cells or microbes.

Series [9] can be described thus: Efflux ratio in human Caco2 cells incubated for 1 hr at 37 degC by HPLC-MS/MS method. The format is ADME, cell-based. To be noted: Caco-2. Background: Caco-2 cells form a polarised layer with tight junctions and transporters.
Series [10] has as its system Mycobacterium tuberculosis. The series can be described thus: Antitubercular activity against Mycobacterium tuberculosis H37Rv incubated at 37 degC for 7 days by microplate alamar blue assay. The format is functional. To be noted: Mycobacterium tuberculosis, H37Rv, 168 h. A digest of the protocol:
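Mtb H37Rv was grown in 7H9 broth with glycerol, Casitone, 10% OADC and 0.05% Tween 80 to OD600 0.4. Compounds were 2-fold serially diluted from DMSO stocks in 7H9, and wells were inoculated at 2 × 10⁵ CFU/mL. After 7 days at 37 °C, Alamar Blue was added and read after a further 24 h. MIC was the lowest concentration preventing the blue-to-pink change.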

For series [11], the system named is Salmonella typhimurium. In words: Mutagenicity in Salmonella typhimurium TA100 assessed as mean revertant colonies at 0.25 to 240 ug/well in presence of rat liver S9 fraction. It counts as toxicity, organism-based. As to conditions: salmonella enterica subsp. enterica serovar typhimurium. A digest of the protocol: as §2
A short description of series [12]: Cmax in Sprague-Dawley rat at 20 mg/kg, po. It counts as ADME, organism-based. Further details: dose 20 mg/kg, route oral. To be noted: in vivo.

Values after ≈ are worked out from the molar mass of the structure shown.

The term AUC(0-inf) denotes the area under the concentration-time curve extrapolated to infinity. Higher therefore signals more exposure. As a reminder, the Cmax is the highest concentration seen after dosing. As a reminder, the logD is lipophilicity at a set pH, counting ionised and neutral species. The term MIC denotes the least concentration at which growth counts as inhibited. What is called efflux ratio is the permeability from basolateral to apical divided by that in the opposite direction, in the common usage. On to `O=C1C2=Nc3ccccc3CN2c2ccc(Cl)cc21`, for which the values for the half-life in series [1] and in series [3] were 3.08 h and 1.42 h, respectively. The AUC(0-inf) in series [2] is 1400 ng·h/mL. Besides, the values for the Cmax in [4], in series [5] and in [12] were 371 ng/mL, 197 ng/mL and 50 ng/mL, respectively. Also, the Activity entry in [6] and in [11] was “Non-toxic” in each case. Moreover, in [7], the logD at 1 h was 3.37. Moreover, the figures for the minimal inhibitory concentration (MIC) in series [8] and in series [10] were 0.125 µg/mL and 0.125 µg/mL (≈ 0.465 µM), respectively. For the same compound, the efflux ratio at 1 h in series [9] is more than 1.
